According to ChEMBL document CHEMBL5365494, “Bis-6-amidino-benzothiazole Derivative that Cures Experimental Stage 1 African Trypanosomiasis with a Single Dose” (J Med Chem, 2023):
Activity calls are given as the source filed them. No cut-off for these calls is given here.

Experiments:
[1] = Toxicity in BALB/c mouse infected with bioluminescent Trypanosoma brucei brucei GVR35-VSL2 expressing red-shifted luciferase assessed as hunching in animal at 0.25 to 20 mg/kg, ip administered once daily for 4 days; assay type: organism-based; settings: in vivo, 96 h, dose 0.25-20 mg/kg, time 4 day
Summary of the method: (§1)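 Infected BALB/c mice (bioluminescent T. brucei, 30,000 parasites) dosed i.p. or orally once daily for 4 days starting day 4 post-infection; observed for piloerection, hunching, shaking, lack of activity and body weight change.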

Trypanosoma brucei [2] = test: Antitrypanosomal activity against blood stream form of Trypanosoma brucei 221a variant assessed as parasite growth inhibition measured after 48 hrs by resazurin dye based fluorescence analysis; assay type: functional, organism-based
Summary of the method: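 Bloodstream-form T. b. brucei 221a (MiTat1.2a) in modified Iscove's medium at 37 °C, started at 2.5×10^4 mL^-1 with a concentration range. After 48 h, resazurin was added for a further 16 h. Fluorescence read at ex 545/em 590 nm. EC50 and EC90 taken from three independent replicates.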

[3] = Toxicity in BALB/c mouse infected with bioluminescent Trypanosoma brucei brucei GVR35-VSL2 expressing red-shifted luciferase assessed as lack of activity in animal at 20 mg/kg, po administered once daily for 4 days; assay type: organism-based; settings: in vivo, 96 h, time 4 day; summary of the method: as §1
[4] = Toxicity in BALB/c mouse infected with bioluminescent Trypanosoma brucei brucei GVR35-VSL2 expressing red-shifted luciferase assessed as piloerection in animal at 0.25 to 20 mg/kg, ip administered once daily for 4 days; assay type: organism-based; settings: in vivo, 96 h, dose 0.25-20 mg/kg, time 4 day; summary of the method: as §1
[5] = Toxicity in BALB/c mouse infected with bioluminescent Trypanosoma brucei brucei GVR35-VSL2 expressing red-shifted luciferase assessed as hunching in animal at 20 mg/kg, po administered once daily for 4 days; assay type: organism-based; settings: in vivo, 96 h, time 4 day; summary of the method: as §1
[6] = Selectivity index, ratio of EC50 for cytotoxicity against rat L6 cells to EC50 for antitrypanosomal activity against bloodstream form of Trypanosoma brucei brucei 221a variant; assay type: toxicity, cell-based; settings: read-out: Ratio EC50
Summary of the method: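 L6 rat myoblasts seeded at 1×10^4 mL^-1 in RPMI-1640 with a compound concentration range for 6 days at 37 °C. Resazurin added for 6 h, then fluorescence read.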

[7] = Toxicity in BALB/c mouse infected with bioluminescent Trypanosoma brucei brucei GVR35-VSL2 expressing red-shifted luciferase assessed as lack of activity in animal at 0.25 to 20 mg/kg, ip administered once daily for 4 days; assay type: organism-based; settings: in vivo, 96 h, dose 0.25-20 mg/kg, time 4 day; summary of the method: as §1
[8] = Metabolic stability in mouse liver microsomes assessed as half life at 1 uM measured upto 60 mins in presence of NADPH by LC-MS/MS analysis; assay type: ADME, Microsome; settings: 1 h
Trypanosoma brucei [9] = test: Antitrypanosomal activity against blood stream form of Trypanosoma brucei 221a variant assessed as parasite growth inhibition at 0.15 to 4.8 nM preincubated for 24 hrs followed by subculturing with fresh medium with compounds and measured after 2 days by resazurin dye based fluorescence analysis; assay type: functional, organism-based; settings: dose 0.15-4.8 nM, time 3.0 day
Summary of the method: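 Bloodstream-form T. brucei seeded in flasks at 10^5 mL^-1 with a range of compound concentrations. Every 24 h parasites were sub-cultured back to 10^5 mL^-1 in continued compound presence, through day 10. Growth reported as cumulative parasite number. In a washout arm, parasites were exposed for 3 days, moved to compound-free medium and followed for 12 days.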

[10] = Toxicity in BALB/c mouse infected with bioluminescent Trypanosoma brucei brucei GVR35-VSL2 expressing red-shifted luciferase assessed as shaking in animal at 0.25 to 20 mg/kg, ip administered once daily for 4 days; assay type: organism-based; settings: in vivo, 96 h, dose 0.25-20 mg/kg, time 4 day; summary of the method: as §1
Trypanosoma brucei [11] = test: Resistance development in blood stream form of Trypanosoma brucei assessed as fold increase in resistance at 10 ug/ml preincubated for 6 hrs with bafilomycin Al followed by compound addition and measured after 48 hrs by resazurin dye-based analysis; assay type: functional; settings: dose 10 µg/ml
Summary of the method: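 Bloodstream-form T. brucei pre-incubated 6 h in 4 or 8 nM bafilomycin A1, then given compound and kept in BafA1. The run then followed the 48 h microtiter resazurin assay: start at 2.5×10^4 mL^-1, 37 °C, 16 h resazurin, fluorescence ex 545/em 590 nm. Done in triplicate.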

Trypanosoma brucei [12] = test: Resistant development in Trypanosoma brucei harboring aqp null mutants assessed as fold reduction in sensitivity incubated for 48 hrs by resazurin dye based analysis relative to control; assay type: functional
Summary of the method: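 Tbaqp null mutant bloodstream lines tested in the 48 h resazurin microtiter assay: 2.5×10^4 parasites mL^-1 at 37 °C, then 16 h with resazurin and fluorescence read-out. EC50 found for each line in triplicate.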

[13] = Apparent permeability across basolateral to apical side in MDCK-MDR1 cells at 10 uM measured for 60 mins by LC-MS/MS analysis; assay type: ADME, cell-based, Canis lupus familiaris; settings: dog, mdck-mdr1, 1 h, 10 µM
Summary of the method: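 MDCKII-hMDR1 monolayers on inserts, compound 10 μM (1% DMSO) in duplicate, 60 min at 37 °C, bidirectional, with and without elacridar 2 μM. Amprenavir as P-gp control, Lucifer yellow for monolayer integrity; compound quantified by LC–MS/MS.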

[14] = Drug localization in kinetoplast of Trypanosoma brucei bloodstream form at 10 ug/ml measured for 180 mins by fluorescence microscopy; assay type: ADME, subcellular; settings: 3 h, dose 10 µg/ml
Summary of the method: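 Bloodstream-form T. brucei incubated with compound 10 μg mL⁻¹ for 60 or 180 min or 24 h; fixed in 4% PFA, mounted with DAPI, imaged by fluorescence microscopy (ex 550/em 585 nm).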

## CS(=O)(=O)O.CS(=O)(=O)O.N=C(N)c1ccc2nc(C3CCC(c4nc5ccc(C(=N)N)cc5s4)CC3)sc2c1 (stereo not given)
[1]
  Activity: Non-Toxic
Trypanosoma brucei [2]; 48 h
  EC50: 1 nM
Trypanosoma brucei [2]; time 48 hrs
  EC90: 1 nM
[3]
  Activity: Non-Toxic
[4]
  Activity: Non-Toxic
[5]
  Activity: Non-Toxic
[6]
  selectivity ratio: 26300
[7]
  Activity: Non-Toxic
[8]
  t1/2: > 1 h
Trypanosoma brucei [9]
  Activity: Active
[10]
  Activity: Non-Toxic
Trypanosoma brucei [11]
  fold change (FC): 5
Trypanosoma brucei [12]
  fold change (FC): 1.3
[13]
  Papp: 0.4 10^-6 cm/s
[14]
  Drug uptake: Not Active
